The list is not random: actives were taken first. Their share in the collection is about 4.6%.
Arrestin-AP2 inh = inhibitors of human beta-arrestin and AP2 interaction; FITC-arrestin peptide / GST-AP2 beads, flow cytometry; AP2 beta2 appendage carries R879A mutation; inhibition, % at 10 µM; 340,000 tested, 0.31% active; AID 504490;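 active = inhibition above a set limit, near 3 SD of compounds lacking own fluorescence, cut at about 54% in these data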;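 note: plate controls were DMSO wells for no effect and 5 µM unlabelled arrestin peptide for full effect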
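system = GST-tagged AP2 beta2-adaptin appendage (R879A) on 4 µm glutathione beads | reagent = FITC-labelled arrestin peptide probe, 50 nM final | schedule = compound with beads 12 min RT, then probe 1 h RT | signal = HyperCyt-sampled flow cytometry, FL1 channel, ex 488/em 535 nm | read-out = percent response from loss of bead-bound FITC fluorescence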
ALR inh = inhibitors of human sulfhydryl oxidase ALR; P55789; inhibition, % (concentration not given with the values); purified ALR, DTT oxidation, H2O2 HRP-luminol luminescence; 290,000 tested, 3.8% active; AID 485317;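 active = mean replicate inhibition above about 79%, with every replicate also reaching it, limit read from the data; inconclusive = only one of the two criteria met; inactive = mean below limit and not every replicate reaching it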
PolyA inh = blocks polyadenylation in yeast reporter cells; S. cerevisiae SKY197-pL101 polyadenylation reporter, beta-gal luminescence; efflux-impaired pdr1/pdr3 knockout yeast; score 100 = 6 SD above DMSO; activity score, % at 12 µM; 300,000 tested, 0.02% active; AID 1875;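 active = lowest replicate activity score at least 50, where 100 means six control SD above control mean; inconclusive = lowest score under 50 but half or more replicates reach 50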;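 note: yeast exposed to compound for 9 h at 30 °C; higher score means more reporter readthrough which indicates perturbed polyadenylation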
NALP1 yeast inh = blocks the NALP1 inflammasome reconstituted in yeast. S. cerevisiae NALP1/ASC/caspase-1 growth, X-gal OD620, 72 h. AID 2071. 280,000 tested, 0.61% active. inhibition, % at 10 µM; in the data active = inhibition mostly above about 24%, no sharp cut-off; inactive = mostly below about 32%
Pemphigus Ab inh = human desmoglein-3 autoantibody binding inhibition; P32926; DSG3-coupled beads, scFv-anti-DSG3-GFP binding, flow cytometry; active compounds read low; binding (percent of control), % at 10 µM; 310,000 tested, 0.48% active;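 active = binding more than 3 SD below its plate's average and above zero; inconclusive = below that plate limit but binding exactly zero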;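 note: hits lower antibody fragment binding to DSG3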
NALP3 yeast inh = NALP3 inhibition in yeast; Yeast reconstituted NLRP3/ASC/caspase-1, beta-gal luminescence, 24 h; inhibition, % at 10 µM; 330,000 tested, 0.39% active; AID 2825;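 active = inhibition of 50% or more; inactive = inhibition below 50%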;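 note: plate controls were induced DMSO wells for no effect and uninduced yeast grown without galactose for full effect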
NALP3 confirm = confirmation of NALP3 inhibitors in yeast; AID 435006; inhibition, % at 10 µM; shares compounds with NALP3 yeast inh; yeast expressing human NALP3, luminescence; 1,300 tested, 81% active; in the data active = inhibition above about 48%
Casp1 ASC ctr = active in yeast caspase-1-ASC counter-screen for NALP3 inhibitors; inhibition, % at 10 µM; yeast expressing Caspase-1-ASC, luminescence counter screen; 1,000 tested, 66% active; shares compounds with NALP3 yeast inh
NALP3 yeast rt = yeast NALP3 inhibition, confirmed on retest; 1,000 tested, 53% active; inhibition, % at 10 µM; shares compounds with NALP3 yeast inh; AID 488794; yeast expressing human NALP3, luminescence read-out
* hit, by the source's call; ? = inconclusive; . = no result given. Cut-off read from the data, not from the text of the source, unless noted: active = inhibition above about 50%; inactive = the rest.

SMILES	Arrestin-AP2 inh	ALR inh	PolyA inh	NALP1 yeast inh	Pemphigus Ab inh	NALP3 yeast inh	NALP3 confirm	Casp1 ASC ctr	NALP3 yeast rt
CCOC(=O)NC(=O)/C(C#N)=N/Nc1c(F)cccc1F	10	.	-7	-10	91	21	.	.	.
O=C(NCc1ccc(F)cc1)c1cc(-c2cccs2)on1	-7	-14	-22	12	105	51*	69*	45	37
Cc1ccc(C)c(NC(=O)c2ccc(S(=O)(=O)C(F)F)cc2)c1	-3	-6	17	24	97	53*	65*	46	43
Cc1cc(=O)[nH]c2ccc(S(=O)(=O)Nc3ccccc3)cc12	45	-1	22	.	108	32	.	.	.
CN(C)c1ccc(N=Nc2cccc3ccoc23)cc1	40	86*	-2	9	102	60*	68*	45	41
O=S(=O)(c1c(Cl)sc(Cl)c1Br)N1CCCC1	16	-2	-7	9	.	64*	64*	62*	67*
CN(Cc1ccc(OC(F)F)cc1)C(=O)c1cccc(S(=O)(=O)N2CCN(Cc3ccccc3)CC2)c1	0	.	.	.	107	.	.	.	.
COc1ccc(NC(=O)C#Cc2ccccc2)cc1	1	6	7	-10	110	67*	76*	48	62*
CC1CN(c2nc(N(C)c3ccccc3)nc(N)c2[N+](=O)[O-])CC(C)O1 (stereo unspecified)	13	-2	8	8	91	53*	44	40	44
C=CCOc1ccc(/C(O)=C2\C(=O)C(=O)N(CCOC)C2c2cccnc2)cc1 (stereo unspecified)	1	-4	-1	.	85	7	.	.	.
O=C1/C(=C/c2cccs2)SC(=S)N1c1cccc(O)c1	32	-2	0	-3	93	81*	88*	94*	88*
C[C@@]12C(=O)Nc3ccc(Br)cc3C(=O)N1[C@H]1c3ccccc3OC[C@@H]1[C@@H]2c1ccccc1	14	2	.	.	100	88*	89*	90*	74*
CC(=O)c1ccccc1NC(=O)COC(=O)/C=C/c1cccs1	-2	-8	-7	.	99	30	.	.	.
COc1ccc(NS(=O)(=O)c2cc(NC(=O)C(CC(C)C)NC(N)=O)ccc2N2CCOCC2)cc1 (stereo unspecified)	-3	.	.	.	124	.	.	.	.
CN(C)c1ccc(N=Nc2cccc(F)c2)cc1	24	.	-20	11	62	52*	43	51*	39
Cc1cccc(Nc2nc(N3CCOCC3)nc(N3CCOCC3)n2)c1	0	6	-5	2	115	15	.	.	.
O=C(Nc1ccc(Nc2ccccc2)cc1)c1ccc(F)cc1	8	50	0	3	95	62*	78*	59*	53*
O=S(=O)(c1cccc(C(F)(F)F)c1)N1CCN(S(=O)(=O)c2ccc3c(c2)OCCO3)CC1	-2	-7	.	.	101	4	.	.	.
O=C(NC(Cc1ccccc1)C(=O)N1CCN(c2ccc(F)cc2)CC1)c1ccccc1 (stereo unspecified)	.	.	.	.	106	.	.	.	.
O=C(Nc1scc(-c2ccc(Br)cc2)c1C(=O)O)c1ccccc1F	2	8	18	.	110	82*	91*	.	.
COc1ccc(N2C(=O)CC(Nc3ccc(C)cc3)C2=O)cc1 (stereo unspecified)	2	-14	-3	1	100	-12	.	.	.
CCN(CC)CCN(C(=O)c1ccc2c(c1)CCCC2)c1nc2ccc(F)cc2s1	23	-15	-5	-1	104	29	.	.	.
CCOc1ccccc1C(=O)Nc1ccccc1O	-5	32	-2	10	108	54*	57*	56*	55*
COC(=O)C1C(C(=O)OC)C1(c1ccccc1)c1ccccc1 (stereo unspecified)	12	3	11	0	102	-138	-38	.	.
COc1ccc2c(=O)c(-c3cnn(-c4ccccc4)c3)c(C)oc2c1	3	-19	25	-3	125	62*	66*	59*	68*
SMILES	Arrestin-AP2 inh	ALR inh	PolyA inh	NALP1 yeast inh	Pemphigus Ab inh	NALP3 yeast inh	NALP3 confirm	Casp1 ASC ctr	NALP3 yeast rt
Cc1cccc2c1-c1sc(C(=O)Nc3ccccc3N3CCN(C)CC3)cc1CO2	-13	.	-7	.	92	55*	64*	.	.
CCN(CC)c1ccc(Nc2nc(Cl)ncc2Br)cc1	5	99*	2	38	103	54*	64*	54*	44
CCS(=O)(=O)c1ccc2oc(Nc3ccc(OC)cc3)nc2c1	4	23	7	-12	.	-116	-16	.	.
Oc1ccc(N=Cc2ccc(OCc3ccccc3)cc2)cc1	27	48	-6	8	99	51*	31	.	.
O=C(NCCCOc1ccc([N+](=O)[O-])cc1Cl)OCc1ccccc1	-9	.	.	.	104	.	.	.	.
COc1ccccc1N1C(=O)CC(N(O)c2ccccc2)C1=O (stereo unspecified)	-1	36	-10	1	112	12	.	.	.
Cc1[nH]c2ccccc2c1C(=O)COC(=O)c1ccc([N+](=O)[O-])s1	0	-42	-90	7	103	56*	78*	85*	87*
COc1ccc(S(=O)(=O)NCC2CCCO2)cc1NC(=O)c1ccc(Cl)cc1 (stereo unspecified)	22	-15	7	.	103	9	.	.	.
CS(=O)(=O)c1sc(C#N)c2c1C(=O)CC(c1ccccc1)C2 (stereo unspecified)	6	.	-77	-12	112	51*	39	.	.
Cc1nc(SCC(=O)c2cc(C)n(C3CC3)c2C)c2ccccc2n1	.	.	.	.	103	.	.	.	.
CCCS(=O)(=O)N1CCC(C(=O)NCCN(CC)c2ccccc2)CC1	1	71	14	35	100	11	.	.	.
Cc1ccc(C(=O)c2cc3c(cc2N)OCCO3)cc1	12	.	26	33	109	5	.	.	.
Cc1ccc(C(C)(C)C)c(SCC(=O)Nc2nnc(C)s2)c1	-12	-7	1	-12	117	8	.	.	.
CC(OC(=O)CNC(=O)C12CC3CC(CC(C3)C1)C2)C(=O)Nc1ccc(S(N)(=O)=O)cc1 (stereo unspecified)	0	-15	-3	14	106	-9	.	.	.
CN1CCN(Cn2cc(/C=C/C(=O)c3ccccc3)c3ccccc32)CC1	8	26	-12	0	114	67*	74*	.	.
O=C(COC(=O)COc1ccc(Br)cc1)NC1CCS(=O)(=O)C1 (stereo unspecified)	.	.	.	.	106	.	.	.	.
C/C=C/c1ccc(OCC(=O)NCc2ccccc2OC)c(OC)c1	19	0	-19	-4	104	50*	25	.	.
COc1ccc(-n2ccnc2SCC(=O)NC2CCCC2)cc1	28	28	.	.	?	5	.	.	.
